Shown are actives, neighbours in structure and some others; about 2.5% of the full set was active somewhere.
PG9 binder = PG9 antibody binding by small molecule; TR-FRET gp120-PG9 antibody binding; inhibition, % at 6.7 µM; 360,000 tested, 0.43% active; in the data active means inhibition above about 8.5%
MC4R ag barr = activates human MC4R beta-arrestin recruitment; U2OS MC4R beta-arrestin complementation, luminescence; percent of melanotan II response, DMSO zero; activation, % at 8.9 µM; AID 540308; P32245; 360,000 tested, 0.98% active;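 active means activation above a per-plate cutoff, the mean activation of sample wells on that plate plus 3 SD, cut at about 8% in these data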
MC4R antagonist = blocks human MC4R cAMP signaling; P32245; MC4R-expressing cells, MTII-stimulated cAMP, LANCE TR-FRET; inhibition, % at 6.5 µM; 360,000 tested, 0.48% active; AID 540295;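 active means inhibition above its plate's cutoff, the mean of tested wells on that plate plus 3 SD, cut at about 29% in these data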;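 further: 0% = Melanotan II alone and 100% = Melanotan II plus saturating MCL0020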
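Material: U2OS-MC4R stable cell line | Reagent: Melanotan II challenge after compound preincubation | Doses: One concentration, 6.5 µM nominal | Incubation: 30-min compound preincubation, 1-h Melanotan II challenge, 1-h detection, room temperature | Signal: TR-FRET cAMP assay | Replicates: One well per compound, no replicates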
Rev-erbA mod = modulators of human Rev-erb alpha DNA binding; Rev-erbα–FITC-DNA binding, fluorescence polarization, 90 min; activity, % at 10 µM; 370,000 tested, 0.79% active;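 active means activity above about 14%, limit read from the data; passing the limit was not always enough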;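 further: 0% = DMSO wells with 35 nM protein and 100% = DMSO wells with 750 nM protein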
NTR1 agonist = agonists of human neurotensin receptor NTR1; P30989; 330,000 tested, 0.17% active; activation, % at 20 µM; NTR1-U2OS beta-arrestin-GFP spot imaging, agonist mode; AID 493036;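 active means activation at or above 40% of the spot to cytoplasm intensity ratio, with at least 20 cells analyzed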;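 further: 0% = DMSO without peptide and 100% = 100 nM NTR1 peptide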
Target sequence (P30989 whole entry, looked up): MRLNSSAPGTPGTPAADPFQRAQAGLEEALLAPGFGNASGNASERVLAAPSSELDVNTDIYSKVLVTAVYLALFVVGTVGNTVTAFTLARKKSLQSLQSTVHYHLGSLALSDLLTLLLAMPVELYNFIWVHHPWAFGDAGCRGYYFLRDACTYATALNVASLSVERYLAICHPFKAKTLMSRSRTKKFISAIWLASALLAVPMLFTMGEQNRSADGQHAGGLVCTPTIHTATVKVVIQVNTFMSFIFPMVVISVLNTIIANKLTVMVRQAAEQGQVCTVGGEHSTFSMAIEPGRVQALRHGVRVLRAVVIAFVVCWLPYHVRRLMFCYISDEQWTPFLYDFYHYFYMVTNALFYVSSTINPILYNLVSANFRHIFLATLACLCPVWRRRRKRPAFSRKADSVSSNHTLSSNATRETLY
Rev-erbA confirm = confirmation of modulators of human Rev-erb alpha DNA binding | 3,000 tested, 61% active | Rev-erb alpha FITC-DNA binding, fluorescence polarization, 90 min | activation, % at 25 µM | shares compounds with Rev-erbA mod;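 active means activation at or above a set limit, or at least 3 SD above the negative control mean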;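 further: 0% = 35 nM protein with DMSO and 100% = 750 nM protein high control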
RORg DNA counter = RORgamma DNA-binding activity, dose-response counter-screen; AID 1259320; purified RORgamma protein-FITC-DNA binding, fluorescence polarization; IC50, µM; shares compounds with Rev-erbA mod; 910 tested, 8% active;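 active means Compounds whose fitted half-maximal concentration for disrupting protein-DNA binding is below 10 micromolar; the record names Rev-erb in its text, so the target is in doubt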
* = called active by the depositor; / = no result shown; + = active, no number.

SMILES	PG9 binder	MC4R ag barr	MC4R antagonist	Rev-erbA mod	NTR1 agonist	Rev-erbA confirm	others
O=C(CSc1ncnc2c1sc1ccccc12)Nc1ccc(Br)cc1	-1	1	16	293*	11	195*	RORg DNA counter=>40
COc1ccc(CNS(=O)(=O)CC2NCCc3ccccc32)cc1 (stereo not drawn)	/	/	/	-3	/	/
CCN1CCN(c2ccc(NC(=O)c3ccc(Br)o3)cc2)CC1	-3	-3	-6	0	1	/
Cc1cc(C)cc(C(=O)NC(=S)Nc2ccc(-c3cc4ccccc4oc3=O)cc2)c1	1	-1	19	70*	0	36*
CCN(CC)c1ccc(/C=C(\C#N)C(N)=S)cc1	-9	-4	-10	76*	-4	64*	RORg DNA counter=>40
CC(=O)c1cc2c(cc1N/C(=N/S(=O)(=O)c1ccccc1)c1ccc(Cl)cc1)OCO2	-4	-1	-4	90*	15	48*	RORg DNA counter=>40
Cc1ccc(C(=O)N2N=C(c3ccccc3O)CC2c2ccccc2)cc1 (stereo not drawn)	1	1	2	38*	4	25*
C=CCOC(=O)N[C@H](c1ccc(-c2ccccc2)cc1)[C@H](C)/C=C/CC(=O)OC	/	/	/	-2	/	/
Cc1ccc(-n2c(-c3cccs3)nc3nc4ccccc4nc32)cc1	0	/	/	-2	16	/
CCc1ccc(NC(=S)NC2CCN(Cc3ccccc3)CC2)cc1	0	7	18	0	-1	/
CCOC(=O)c1c(NC(=O)C2CCCN(S(=O)(=O)c3ccccc3)C2)sc2c1CCCC2 (stereo not drawn)	3	-1	7	24*	0	103*	RORg DNA counter=>40
COC(=O)c1ccccc1-c1c2ccc(=N)cc-2oc2cc(N)ccc12	-3	-2	-8	+	-5	+	RORg DNA counter=>40
Cc1ccccc1N1CCN(C2CCCN(C(=O)CCN3CCCCC3=O)C2)CC1 (stereo not drawn)	3	-1	7	-2	0	/
CCOc1ccc(/C(CC)=N/NC(=O)C2(C)CC2(Br)Br)cc1 (stereo not drawn)	0	-1	5	31*	18	46*	RORg DNA counter=>40
COc1ccc(-c2cc(C(F)(F)F)c(C#N)c(SCC(=O)Nc3ccc(C)cc3)n2)cc1	0	-2	-5	83*	0	32*
CC(CCN1CCC(C(O)(c2ccccc2)c2ccccc2)CC1)Oc1cccc(Br)c1 (stereo not drawn)	/	/	/	8	/	/
COc1cc2[nH]c(=S)nc(NCCc3ccc(C)cc3)c2cc1OC	8	3	0	76*	/	52*	RORg DNA counter=4*
Cc1cc(C)c2nc(SCC(=O)Nc3ccccc3N3CCOCC3)c(C#N)cc2c1	-1	0	0	65*	2	32*	RORg DNA counter=>40
Cc1cc(C)c(-c2csc(NC(=O)C3=COCCO3)n2)cc1C	-2	-1	12	19*	3	6
O=C1C(Cl)=C(NC2CCCCC2)C(=O)N1c1ccc(Cl)cc1	-3	-1	12	40*	5	13
CCN1C(=O)[C@H]2[C@@H](c3ccc(-c4cc(C(C)=O)cs4)cc3)N3CCCC[C@@]3(C(=O)OC)[C@H]2C1=O	0	1	0	30*	9	21*
CCc1nnc(NC(=O)CSc2nc3c(cc2C#N)CCCC3)s1	-1	0	9	34*	-1	23*
O=c1[nH]c(CSc2ncnc3sc(-c4ccccc4)cc23)nc2ccccc12	-1	0	7	39*	32	4
O=C(N[C@@H](Cc1cccnc1)C(=O)N1CCC[C@H]1C(=O)NCCc1ccccc1Cl)c1ccccc1	-1	/	/	2	/	/
CCC(=O)c1ccc(OCc2ccc(C(=O)c3ccccc3)cc2)cc1	1	0	10	70*	0	149*	RORg DNA counter=>40
CN1C(=O)C[C@@](C#N)(C(=O)NCC(F)(F)F)[C@H]1c1ccccc1	/	/	/	4	/	/
CCCCn1c(SCC(=O)Nc2ccc(NC(C)=O)cc2)nc2ccccc2c1=O	1	-2	20	8	0	/
COC(=O)[C@]12C[C@H](CC(=O)N3CCOCC3)C(=O)N(CCC3=CCCCC3)C1=C[C@H](C1CCCC1)O[C@@H]2C	/	/	/	0	/	/
